Published values collected from several papers.
Compare with care: the assays were run in different laboratories.
ADRA2B: Alpha-2B adrenergic receptor (ADRA2B, Homo sapiens, UniProt P18089)
PIK3CG: Phosphatidylinositol 4,5-bisphosphate 3-kinase catalytic subunit gamma isoform (PIK3CG, Homo sapiens, UniProt P48736)

With `Cc1cc(Oc2ncccc2CN2CCN(c3ccccc3Br)CC2)ccc1-c1c(C)c(=O)[nH]c(=O)n1C` the Ki was 49.6 nM (ADRA2B; ligand displacement; radioligand).
For `N#Cc1ccc2c(CN3CCOCC3)cc(-c3ccc([C@@H]4CCC(=O)N4)cc3)nc2c1`, the Kd was 1 nM (Advanced glycosylation end product-specific receptor (AGER, Homo sapiens, UniProt Q15109); binding; fluorescence).
`COc1cc(N=C2C(=O)N(Cc3ccccc3)c3ccccc32)cc(OC)c1` has an IC50 of 1.94 nM (PIK3CG; enzyme activity; inhibitor; ADP detection).
For `CN1CCc2nc(NC(=O)C3=NN(c4ccc(F)cc4)C(C(N)=O)C3)sc2C1` (stereo not shown), the Kd was > 71000 nM (DDB1- and CUL4-associated factor 7 (Homo sapiens, UniProt P61962); binding; SPR).
With `Cc1cc(Oc2ncccc2CN2CCN(c3ccc(Cl)cc3)CC2)ccc1-c1c(C)c(=O)[nH]c(=O)n1C` the Ki was 338 nM (ADRA2B; ligand displacement; radioligand).
For `Cc1ccc(CN2C(=O)C(=Nc3c(C(C)C)cccc3C(C)C)c3ccccc32)cc1`, the IC50 was 18.6 nM (PIK3CG; enzyme activity; inhibitor; ADP detection).
The Ki of `Cc1cc(Oc2ncccc2CN2CCN(c3ccccc3O)CC2)ccc1-c1c(C)c(=O)[nH]c(=O)n1C` is reported as 97.5 nM (ADRA2B; ligand displacement; radioligand).
With `CCc1ccc(N=C2C(=O)N(Cc3ccccc3)c3ccccc32)cc1` the IC50 was 2.09 nM (PIK3CG; enzyme activity; inhibitor; ADP detection).
For `NC(=O)C1=CN([C@@H]2O[C@H](COP(=O)(O)OP(=O)(O)OC[C@H]3O[C@@H](n4cnc5c(N)ncnc54)[C@H](OP(=O)(O)O)[C@@H]3O)[C@@H](O)[C@H]2O)C=CC1`, the Kd was 956 nM (MECR (Homo sapiens, UniProt Q9BV79); binding; ITC).
`CC(C)C[C@H](NC(=O)[C@H](CC(C)C)NC(=O)[C@H](Cc1c[nH]c2ccccc12)NC(=O)[C@H](CCC(N)=O)NC(=O)[C@@H](NC(=O)[C@H](Cc1ccccc1)NC(=O)[C@H](CC(=O)O)NC(=O)[C@H](CCC(N)=O)NC(=O)[C@H](C)NC(=O)[C@H](C)NC(=O)[C@H](CCCNC(=N)N)NC(=O)[C@H](CCC(=O)O)NC(=O)[C@H](CC(=O)O)NC(=O)[C@H](CC(C)C)NC(=O)[C@H](Cc1ccc(O)cc1)NC(=O)[C@H](CCCCN)NC(=O)[C@H](CO)NC(=O)[C@H](Cc1ccc(O)cc1)NC(=O)[C@H](CC(=O)O)NC(=O)[C@H](CO)NC(=O)[C@@H](NC(=O)[C@H](Cc1ccccc1)NC(=O)[C@@H](NC(=O)CNC(=O)[C@H](CCC(N)=O)NC(=O)C(C)(C)NC(=O)[C@@H](N)Cc1c[nH]cn1)[C@@H](C)O)[C@@H](C)O)C(C)C)C(=O)N[C@@H](CC(=O)O)C(=O)NCC(=O)NCC(=O)N1CCC[C@H]1C(=O)N[C@@H](CO)C(=O)N[C@@H](CC(C)C)C(=O)N[C@@H](CCCNC(=N)N)C(=O)N[C@@H](Cc1c[nH]cn1)C(=O)N[C@@H](Cc1ccc(O)cc1)C(=O)N[C@@H](CC(C)C)C(=O)N[C@@H](CC(N)=O)C(=O)N[C@@H](CC(C)C)C(=O)N[C@H](C(=O)N[C@H](C(=O)N[C@@H](CCCNC(=N)N)C(=O)N[C@@H](CCC(N)=O)C(=O)N[C@@H](CCCNC(=N)N)C(=O)N[C@@H](Cc1ccc(O)cc1)C(N)=O)[C@@H](C)O)C(C)C` has an EC50 of 0.12 nM (Glucagon receptor (GCGR, Homo sapiens, UniProt P47871); reporter gene; agonist; luciferase).
`Cc1cc(Oc2ncccc2CN2CCN(c3cccc(Cl)c3Cl)CC2)ccc1-c1c(C)c(=O)[nH]c(=O)n1C` gave a Ki of 113 nM (ADRA2B; ligand displacement; radioligand).
With `CCN1/C(=C/C(C)=O)Sc2ccc(F)cc21` the Ki was 987 nM (ADRA2B; ligand displacement; radioligand).
For `Cc1ccc(CN2C(=O)C(=Nc3cccc(C)c3)c3ccccc32)cc1`, the IC50 was 0.98 nM (PIK3CG; enzyme activity; inhibitor; ADP detection).
